In ChEMBL document CHEMBL5058577, “EUbOPEN Chemogenomics Library 2 (Multiplex)” (2022):

Tested on: Fibroblast
Assay: Multiplex assay against human fibroblast
Assay type: toxicity, cell-based
Outline: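 Cells stained live at seeding with Hoechst33342, BioTracker Green Microtubule Cytoskeleton Dye, MitoTracker Red and Annexin V Alexa Fluor 680 were imaged on a CQ1 microscope at 37°C and 5% CO2 after compound addition. Their classification by CellPathfinder machine-learning gating ran from Hoechst high-intensity objects versus normal cells, to healthy, pyknosed or fragmented nuclei among normal cells, to mitotic or apoptotic among pyknosed cells. Tubulin, mitochondrial-mass and membrane-permeability phenotypes are per cents of healthy-nucleus cells.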

[1] = 12 h, 1 µM, compound concentration 1 uM, replicate 1
[2] = 12 h, 1 µM, compound concentration 1 uM, replicate 2
[3] = 12 h, 10 µM, compound concentration 10 uM, replicate 1
[4] = 12 h, 10 µM, compound concentration 10 uM, replicate 2
[5] = 24 h, 1 µM, compound concentration 1 uM, replicate 1
[6] = 24 h, 1 µM, compound concentration 1 uM, replicate 2
[7] = 24 h, 10 µM, compound concentration 10 uM, replicate 1
[8] = 24 h, 10 µM, compound concentration 10 uM, replicate 2
[9] = 48 h, 1 µM, compound concentration 1 uM, replicate 1
[10] = 48 h, 1 µM, compound concentration 1 uM, replicate 2
[11] = 48 h, 10 µM, compound concentration 10 uM, replicate 1
[12] = 48 h, 10 µM, compound concentration 10 uM, replicate 2

With `Cc1cc(=O)n(C)c2cc(N3C(=O)CC[C@H](NS(=O)(=O)CC(C)C)[C@H]3c3ccc(Cl)cc3)ccc12` the “Population Apoptotic (%)” value [1] was 31%, the “Population Fragmented Nuclei (%)” value [1] was 16% and the “Population Healthy Nuclei (%)” value [1] was 56%. For the same compound, the “Population Hoechst High Intensity Objects (%)” value [1] was 2%, the “Population Membrane Permeable-Phenotype (%)” value [1] was 0% and the “Population Mitochondria Different-Phenotype (%)” value [1] was 4%. For the same compound, the “Population Mitotic Cells (%)” value [1] was 68%, the “Population Normal (%)” value [1] was 97% and the “Population Pyknosed Nuclei (%)” value [1] was 26%. For the same compound, the “Population Tubulin-Different-Phenotype (%)” value [1] was 34%, the “Total Cell Count” value [1] was 135 and the “Population Apoptotic (%)” value [2] was 38%. The “Population Fragmented Nuclei (%)” value [2] was 20%, the “Population Healthy Nuclei (%)” value [2] was 38% and the “Population Hoechst High Intensity Objects (%)” value [2] was 10%. The “Population Membrane Permeable-Phenotype (%)” value [2] was 8%, the “Population Mitotic Cells (%)” value [2] was 62% and the “Population Normal (%)” value [2] was 89%. For the same compound, the “Population Pyknosed Nuclei (%)” value [2] was 40%, the “Population Tubulin-Different-Phenotype (%)” value [2] was 61% and the “Total Cell Count” value [2] was 137. For the same compound, the “Population Apoptotic (%)” value [3] was 41%, the “Population Fragmented Nuclei (%)” value [3] was 11% and the “Population Healthy Nuclei (%)” value [3] was 40%. The “Population Hoechst High Intensity Objects (%)” value [3] was 3%, the “Population Membrane Permeable-Phenotype (%)” value [3] was 1% and the “Population Mitochondria Different-Phenotype (%)” value [3] was 8%. For the same compound, the “Population Mitotic Cells (%)” value [3] was 58%, the “Population Normal (%)” value [3] was 96% and the “Population Pyknosed Nuclei (%)” value [3] was 48%. For the same compound, the “Population Tubulin-Different-Phenotype (%)” value [3] was 86%, the “Total Cell Count” value [3] was 149 and the “Population Apoptotic (%)” value [4] was 18%. The “Population Fragmented Nuclei (%)” value [4] was 26%, the “Population Healthy Nuclei (%)” value [4] was 31% and the “Population Hoechst High Intensity Objects (%)” value [4] was 11%. The “Population Membrane Permeable-Phenotype (%)” value [4] was 8%, the “Population Mitotic Cells (%)” value [4] was 82% and the “Population Normal (%)” value [4] was 88%. For the same compound, the “Population Pyknosed Nuclei (%)” value [4] was 42%, the “Population Tubulin-Different-Phenotype (%)” value [4] was 94% and the “Total Cell Count” value [4] was 133. For the same compound, the “Population Apoptotic (%)” value [5] was 34%, the “Population Fragmented Nuclei (%)” value [5] was 18% and the “Population Healthy Nuclei (%)” value [5] was 62%. For the same compound, the “Population Hoechst High Intensity Objects (%)” value [5] was 2%, the “Population Membrane Permeable-Phenotype (%)” value [5] was 1% and the “Population Mitochondria Different-Phenotype (%)” value [5] was 4%. The “Population Mitotic Cells (%)” value [5] was 65%, the “Population Normal (%)” value [5] was 97% and the “Population Pyknosed Nuclei (%)” value [5] was 18%. The “Population Tubulin-Different-Phenotype (%)” value [5] was 24%, the “Total Cell Count” value [5] was 140 and the “Population Apoptotic (%)” value [6] was 50%. The “Population Fragmented Nuclei (%)” value [6] was 26%, the “Population Healthy Nuclei (%)” value [6] was 44% and the “Population Hoechst High Intensity Objects (%)” value [6] was 10%. The “Population Membrane Permeable-Phenotype (%)” value [6] was 13%, the “Population Mitochondria Different-Phenotype (%)” value [6] was 5% and the “Population Mitotic Cells (%)” value [6] was 50%. The “Population Normal (%)” value [6] was 89%, the “Population Pyknosed Nuclei (%)” value [6] was 29% and the “Population Tubulin-Different-Phenotype (%)” value [6] was 70%. The “Total Cell Count” value [6] was 128, the “Population Apoptotic (%)” value [7] was 43% and the “Population Fragmented Nuclei (%)” value [7] was 14%. For the same compound, the “Population Healthy Nuclei (%)” value [7] was 46%, the “Population Hoechst High Intensity Objects (%)” value [7] was 10% and the “Population Membrane Permeable-Phenotype (%)” value [7] was 0%. For the same compound, the “Population Mitochondria Different-Phenotype (%)” value [7] was 19%, the “Population Mitotic Cells (%)” value [7] was 56% and the “Population Normal (%)” value [7] was 90%. The “Population Pyknosed Nuclei (%)” value [7] was 39%, the “Population Tubulin-Different-Phenotype (%)” value [7] was 88% and the “Total Cell Count” value [7] was 150. For the same compound, the “Population Apoptotic (%)” value [8] was 42%, the “Population Fragmented Nuclei (%)” value [8] was 28% and the “Population Healthy Nuclei (%)” value [8] was 26%. For the same compound, the “Population Hoechst High Intensity Objects (%)” value [8] was 8%, the “Population Membrane Permeable-Phenotype (%)” value [8] was 17% and the “Population Mitochondria Different-Phenotype (%)” value [8] was 8%. For the same compound, the “Population Mitotic Cells (%)” value [8] was 57%, the “Population Normal (%)” value [8] was 91% and the “Population Pyknosed Nuclei (%)” value [8] was 45%. The “Population Tubulin-Different-Phenotype (%)” value [8] was 85%, the “Total Cell Count” value [8] was 143 and the “Population Apoptotic (%)” value [9] was 48%. The “Population Fragmented Nuclei (%)” value [9] was 27%, the “Population Healthy Nuclei (%)” value [9] was 54% and the “Population Hoechst High Intensity Objects (%)” value [9] was 2%. The “Population Membrane Permeable-Phenotype (%)” value [9] was 1%, the “Population Mitochondria Different-Phenotype (%)” value [9] was 2% and the “Population Mitotic Cells (%)” value [9] was 52%. For the same compound, the “Population Normal (%)” value [9] was 97%, the “Population Pyknosed Nuclei (%)” value [9] was 18% and the “Population Tubulin-Different-Phenotype (%)” value [9] was 27%. The “Total Cell Count” value [9] was 141, the “Population Apoptotic (%)” value [10] was 46% and the “Population Fragmented Nuclei (%)” value [10] was 35%. The “Population Hoechst High Intensity Objects (%)” value [10] was 7%, the “Population Membrane Permeable-Phenotype (%)” value [10] was 8% and the “Population Mitochondria Different-Phenotype (%)” value [10] was 8%. For the same compound, the “Population Mitotic Cells (%)” value [10] was 53%, the “Population Normal (%)” value [10] was 92% and the “Population Pyknosed Nuclei (%)” value [10] was 9%. For the same compound, the “Population Tubulin-Different-Phenotype (%)” value [10] was 73%, the “Total Cell Count” value [10] was 142 and the “Population Apoptotic (%)” value [11] was 61%. For the same compound, the “Population Fragmented Nuclei (%)” value [11] was 23%, the “Population Healthy Nuclei (%)” value [11] was 38% and the “Population Hoechst High Intensity Objects (%)” value [11] was 15%. For the same compound, the “Population Membrane Permeable-Phenotype (%)” value [11] was 0%, the “Population Mitochondria Different-Phenotype (%)” value [11] was 24% and the “Population Mitotic Cells (%)” value [11] was 38%. For the same compound, the “Population Normal (%)” value [11] was 84%, the “Population Pyknosed Nuclei (%)” value [11] was 37% and the “Population Tubulin-Different-Phenotype (%)” value [11] was 92%. For the same compound, the “Total Cell Count” value [11] was 153, the “Population Apoptotic (%)” value [12] was 54% and the “Population Fragmented Nuclei (%)” value [12] was 34%. The “Population Healthy Nuclei (%)” value [12] was 37%, the “Population Hoechst High Intensity Objects (%)” value [12] was 10% and the “Population Membrane Permeable-Phenotype (%)” value [12] was 25%. The “Population Mitochondria Different-Phenotype (%)” value [12] was 8%, the “Population Mitotic Cells (%)” value [12] was 45% and the “Population Normal (%)” value [12] was 89%. The “Population Pyknosed Nuclei (%)” value [12] was 27%, the “Population Tubulin-Different-Phenotype (%)” value [12] was 87% and the “Total Cell Count” value [12] was 141.
